Test results: the RNAGym collection of RNA variant scans (doi:10.1002/anie.201605470)

B1: Osa-1-4 twister ribozyme (parent)
chain: CCGCCUAACACUGCCAAUGCCGGUCCCAAGCCCGGAUAAAAGUGGAGGGGGCGG

Variants of: B1
Assay: self-cleavage, relative activity (ratio to wild type); higher = more cleavage; co-transcriptional
In short: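 Values are relative activity: the fraction cleaved, normalised to wild type. A doped DNA template for a 54-nucleotide twister ribozyme from Oryza sativa had 97 % wild-type base and 1 % of each other base at the 48 positions downstream of the cleavage site. The RNA was transcribed in vitro for 2 h at 37 °C so that it could cleave itself co-transcriptionally, then sequenced deeply, with cleavage status scored from the presence or absence of upstream sequence in reads.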

self-cleavage, 0.33:
A28C C15U
A28C U43C

self-cleavage, 0.34:
A28C U12C
A28G U18A

self-cleavage, 0.2:
A28C A7G
A28C G23A
A28C G47A
A28G C52A
A28U A40U

self-cleavage, 0.15:
A28C U12G
A28G C14G
A28G G19A
A28G G35U
A28G G54A
A28U C27U

self-cleavage, 0.36:
A28G A36U

self-cleavage, 0.27:
A28G G54U
A28U C11A

self-cleavage, 0.95:
A28C G44A
A28C G44C
A28C G54U
A28U A38C
A28U C20U

self-cleavage, 0.06:
A28C A7C
A28C A46C
A28G A29U
A28G C11G
A28G C21G
A28G C27A
A28G C32A
A28G C33A
A28G G22C
A28G G49A
A28G G49U
A28G G51C
A28G G51U
A28G G53C
A28G U24A
A28U A8C
A28U A29U

self-cleavage, 0.37:
A28G C20A
A28G U37C

self-cleavage, 0.87:
A28U A38U

self-cleavage, 0.31:
A28C C20G
A28G C20U

self-cleavage, 0.48:
A28G

self-cleavage, 0.22:
A28G A38G
A28U C26U

self-cleavage, 0.29:
A28G C9G
A28U A41G

self-cleavage, 0.02:
A28C G13C
A28G A29C
A28G C31A
A28G U24G

self-cleavage, 0.97:
A28C A38U

self-cleavage, 0.11:
A28C C27U
A28C C32U
A28C G13A
A28G A39C
A28G C9U
A28G C14U
A28G C25U
A28G C26U
A28G C33U
A28G G44U
A28G G51A
A28U C15A

self-cleavage, 0.9:
A28U C20A

self-cleavage, 0.85:
A28C G35U

self-cleavage, 0.24:
A28C G51A
A28U A40G

self-cleavage, 0.67:
A28C C9G

self-cleavage, 0.25:
A28G U37A

self-cleavage, 0.64:
A28C A36C

self-cleavage, 0.32:
A28C C15G
A28C U43G
A28G C52G

self-cleavage, 0.01:
A28G G13U

self-cleavage, 0.96:
A28C U18A
A28U
A28U C52G

self-cleavage, 0.19:
A28C G47U
A28G A8G
A28U C31U

self-cleavage, 0.79:
A28C G19A
A28U A39G
A28U A41C

self-cleavage, 0.84:
A28C C31U

self-cleavage, 0.28:
A28C G51U
A28G G50A
A28U C25U

self-cleavage, 0.82:
A28C A41G

self-cleavage, 0.07:
A28C A7U
A28C A46G
A28C A46U
A28C C33G
A28C G23U
A28C G48U
A28C G49C
A28G A7U
A28G A8U
A28G C21A
A28G C27U
A28G G42C
A28G G47U
A28G U12G
A28G U24C
A28U A7U
A28U A46C
A28U C14G
A28U C21G
A28U C25A
A28U C31G
A28U C32A

self-cleavage, 1.01:
A28C A38G
A28C C20U
A28C C52U
A28C U18G
A28C U37C

self-cleavage, 0.45:
A28G A36G

self-cleavage, 0.09:
A28C A8C
A28C A29U
A28C C14A
A28C C21G
A28C C25A
A28C C25G
A28C C26G
A28C C27A
A28C C31G
A28C G48A
A28G A36C
A28G A40U
A28G C11A
A28G C25G
A28G C31G
A28G G35C
A28G U43G
A28U A8U
A28U C20G
A28U C27A

self-cleavage, 0.92:
A28U A38G

self-cleavage, 0.12:
A28C C33A
A28C G42C
A28C G51C
A28G G44C
A28G U12A
A28U C11G

self-cleavage, 0.5:
A28G A46G

self-cleavage, 0.94:
A28C C20A
A28U A36U

self-cleavage, 0.17:
A28C A8G
A28C C14G
A28G A39G

self-cleavage, 0.89:
A28C U12A

self-cleavage, 0.18:
A28C U24C
A28U A8G

self-cleavage, 1:
A28C
A28C A36G
A28C A39U
A28C C21U
A28C G50C

self-cleavage, 0.35:
A28C C15A
A28C G19U
A28U C9G

self-cleavage, 0.1:
C27U U43C
A28C A8U
A28C C32G
A28G C27G
A28G G22U
A28G G34U
A28G G42A
A28G G44A
A28G G53U
A28G U12C
A28G U43C
A28U C15U
A28U C26G
A28U C32G
A28U C32U

self-cleavage, 0.42:
A28C C9A

self-cleavage, 0.49:
A28U C33U

self-cleavage, 0.91:
A28C A41C
A28C C11U
A28C C25U
A28C G54A

self-cleavage, 0.04:
A28C C31A
A28C G30A
A28C G30U
A28G A7C
A28G A46C
A28G C9A
A28G C25A
A28G G23C
A28G G30C
A28G G42U
A28G G45C
A28G G47C
A28G G48A
A28G G48U
A28G G49C
A28U A7C
A28U A40C
A28U C26A

self-cleavage, 0.74:
A28C U37A

self-cleavage, 0.13:
A28C G45A
A28C G49U
A28G A41C
A28G G23A
A28U A7G

self-cleavage, 0.14:
A28C U24A
A28G A40G
A28G A41G
A28G G22A
A28G G50C
A28G G53A
A28G G54C
A28G U43A
A28U C14U
A28U C15G

self-cleavage, 0.55:
A28C A40U

self-cleavage, 0.57:
A28U C9U

self-cleavage, 0.05:
A28C A29C
A28C C26A
A28C C27G
A28C G23C
A28C G30C
A28C U24G
A28G A8C
A28G A40C
A28G A46U
A28G C14A
A28G C32U
A28G C33G
A28G G13A
A28G G19C
A28G G23U
A28G G30A
A28G G30U
A28G G45A
A28G G45U
A28G G48C
A28U C14A
A28U C25G
A28U C27G
A28U C33G

self-cleavage, 0.46:
A28C C14U
A28G C52U

self-cleavage, 0.99:
A28C A39G
A28U A36G

self-cleavage, 0.51:
A28C G34U
A28G U37G

self-cleavage, 0.08:
C27U U43G
A28C A40C
A28C C32A
A28C G22C
A28C G42U
A28C G45U
A28C G47C
A28C G48C
A28C G53C
A28G A29G
A28G C15A
A28G C15U
A28G C20G
A28G C31U
A28G C32G
A28G G19U
A28G G34C
A28G G47A
A28U A29G
A28U A46U
A28U C33A

self-cleavage, 0.7:
A28U A46G
A28U C11U

self-cleavage, 0.69:
A28C G34A

self-cleavage, 0.75:
A28C G44U

self-cleavage, 0.71:
A28C C11A

self-cleavage, 0.72:
A28C U18C
A28C U43A

self-cleavage, 0.68:
A28C A40G
A28C C52A
A28C G22A

self-cleavage, 0.63:
A28U A39C

self-cleavage, 0.8:
A28C C9U

self-cleavage, 1.02:
A28C A36U

self-cleavage, 0.59:
A28G U18G

self-cleavage, 0.21:
A28C C11G
A28G A38C
A28G C26G
A28G G34A
A28G G35A
A28U A36C

self-cleavage, 0.81:
A28C G35A
A28C G50A

self-cleavage, 0.38:
A28C G34C
A28G A7G

self-cleavage, 0.4:
A28C G22U
A28C G35C

self-cleavage, 0.03:
A28C G13U
A28C G45C
A28G C26A
A28G G13C
A28U A29C
A28U C31A

self-cleavage, 0.76:
A28U A39U

self-cleavage, 0.23:
A28C G19C
A28C G53U
A28G A38U
A28G A41U
A28G C15G
A28G C21U
A28G G50U
A28G U18C

self-cleavage, 0.16:
A28C A29G
A28C G49A
A28G A39U
A28G C11U
A28U C9A
A28U C21A

self-cleavage, 0.43:
A28C G42A

self-cleavage, 0.78:
A28C C26U
A28C G53A

self-cleavage, 0.53:
A28C C21A

self-cleavage, 0.86:
A28C C33U
A28C G54C

self-cleavage, 0.98:
A28C A38C
A28C A41U
A28C G50U
A28C U37G

self-cleavage, 0.93:
A28C A39C
A28C C52G
A28U A41U
A28U C21U
A28U C52A
